Experimental data: publication PMC2674070 (Journal of immunology (Baltimore, Md. : 1950), 2009)
Ends that are not written are not given here.

molecular target: H-2D^b (Mus musculus, UniProt P01899); assay: MHC peptide-binding assay, purified H-2D^b
Sequence (P01899 25-362): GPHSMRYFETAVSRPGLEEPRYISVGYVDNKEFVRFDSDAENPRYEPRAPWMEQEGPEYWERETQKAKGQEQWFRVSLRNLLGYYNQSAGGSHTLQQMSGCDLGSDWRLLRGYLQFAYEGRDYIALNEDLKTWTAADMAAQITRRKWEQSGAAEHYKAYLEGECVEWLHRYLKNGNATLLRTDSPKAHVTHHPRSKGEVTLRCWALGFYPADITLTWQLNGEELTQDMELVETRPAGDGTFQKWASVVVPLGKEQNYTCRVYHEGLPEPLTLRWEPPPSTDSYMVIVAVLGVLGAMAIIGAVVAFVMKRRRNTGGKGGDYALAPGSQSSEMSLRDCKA
Sequence (P61769 21-119, further chain): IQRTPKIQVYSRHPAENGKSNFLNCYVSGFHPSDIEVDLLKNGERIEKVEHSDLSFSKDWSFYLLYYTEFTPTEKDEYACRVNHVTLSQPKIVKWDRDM

Q: Which IC50 does the source give for MTMRCIGI [Epitope E-2-6] here?
A: < 2 µM

Q: RALIFILL [Epitope M60-67] was tested. Which IC50 did it give?
A: < 2 µM

Q: For VSWTMKIL [Epitope E451-458], which IC50 is on record?
A: < 2 µM

molecular target: H-2K^b (Mus musculus, UniProt P01901); assay: MHC peptide-binding assay, purified H-2K^b
Sequence (P61769 21-119): as the sequence (P61769 21-119, further chain) above
Sequence (P01901 22-369): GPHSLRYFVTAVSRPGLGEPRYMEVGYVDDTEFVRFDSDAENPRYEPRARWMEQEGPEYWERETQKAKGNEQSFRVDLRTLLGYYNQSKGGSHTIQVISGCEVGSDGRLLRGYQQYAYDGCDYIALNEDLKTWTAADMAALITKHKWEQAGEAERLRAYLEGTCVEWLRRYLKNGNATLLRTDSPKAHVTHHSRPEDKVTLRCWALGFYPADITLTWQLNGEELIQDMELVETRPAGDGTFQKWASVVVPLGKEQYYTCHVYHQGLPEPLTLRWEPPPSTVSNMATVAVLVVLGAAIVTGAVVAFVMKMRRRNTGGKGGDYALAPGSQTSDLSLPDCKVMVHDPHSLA
Summary of the method: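 Radiolabelled (chloramine-T) reference peptide at 0.1-1 nM is incubated at room temperature for 2 days with purified MHC (1 µM to 1 nM), 1-3 µM human β2-microglobulin and protease inhibitors. MHC-peptide complexes are captured on plates coated with Y3 (anti-H-2K^b) antibody, and bound cpm are read by microscintillation counting. Test peptides are ≥95% pure by reverse-phase HPLC.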

Q: With `CC(C)C[C@H](NC(=O)[C@H](CO)NC(=O)[C@@H](NC(=O)[C@H](CC(N)=O)NC(=O)[C@@H](NC(=O)[C@H](CO)NC(=O)[C@@H](N)CO)C(C)C)C(C)C)C(=O)N[C@H](C(=O)O)[C@@H](C)O` [NS4B59-66] as the compound, how does the IC50 read?
A: < 2 µM

Q: Which IC50 does the source give for FSLGVLGM [NS2A8-15] here?
A: < 2 µM

Q: With LAVTIMAIL [NS2A145-153] as the compound, how does the IC50 read?
A: < 2 µM

Q: Which IC50 does the source give for RMLINRFTM [NS5_237-245] here?
A: < 2 µM

Q: With TAIANQATV [NS4B66-74] as the compound, how does the IC50 read?
A: < 2 µM

Q: VSWTMKIL [Epitope E451-458] was tested. Which IC50 did it give?
A: 0.458 µM
